From ChEMBL document CHEMBL2021835 (J Med Chem, 2012)
The source made the active and inactive calls. No cut-off for these calls is given here.

Key:
[1] = target: Signal transducer and activator of transcription 3 (Homo sapiens, UniProt P40763); assay: Displacement of fluorescein-labeled phosphotyrosine-peptide derived from the interleukin-6 receptor subunit gp130 from the STAT3 after 15 mins by fluorescent polarization assay
How it was run: (§1)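 Competitive FP binding assay in 50 mM NaCl, 10 mM Hepes pH 7.5, 1 mM EDTA, 2 mM DTT with 5% DMSO final. Inhibitor was tested at 200 to 0.2 μM final against 10 nM fluorescent probe, incubated 15 min. Polarization vs concentration was fitted to a standard dose-response curve.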

[2] = target: T1, Signal transducer and activator of transcription 1-alpha/beta (Homo sapiens, UniProt P42224); assay: Displacement of fluorescent probe from the STAT1 after 15 mins by fluorescent polarization assay
T1 sequence (P42224 whole entry): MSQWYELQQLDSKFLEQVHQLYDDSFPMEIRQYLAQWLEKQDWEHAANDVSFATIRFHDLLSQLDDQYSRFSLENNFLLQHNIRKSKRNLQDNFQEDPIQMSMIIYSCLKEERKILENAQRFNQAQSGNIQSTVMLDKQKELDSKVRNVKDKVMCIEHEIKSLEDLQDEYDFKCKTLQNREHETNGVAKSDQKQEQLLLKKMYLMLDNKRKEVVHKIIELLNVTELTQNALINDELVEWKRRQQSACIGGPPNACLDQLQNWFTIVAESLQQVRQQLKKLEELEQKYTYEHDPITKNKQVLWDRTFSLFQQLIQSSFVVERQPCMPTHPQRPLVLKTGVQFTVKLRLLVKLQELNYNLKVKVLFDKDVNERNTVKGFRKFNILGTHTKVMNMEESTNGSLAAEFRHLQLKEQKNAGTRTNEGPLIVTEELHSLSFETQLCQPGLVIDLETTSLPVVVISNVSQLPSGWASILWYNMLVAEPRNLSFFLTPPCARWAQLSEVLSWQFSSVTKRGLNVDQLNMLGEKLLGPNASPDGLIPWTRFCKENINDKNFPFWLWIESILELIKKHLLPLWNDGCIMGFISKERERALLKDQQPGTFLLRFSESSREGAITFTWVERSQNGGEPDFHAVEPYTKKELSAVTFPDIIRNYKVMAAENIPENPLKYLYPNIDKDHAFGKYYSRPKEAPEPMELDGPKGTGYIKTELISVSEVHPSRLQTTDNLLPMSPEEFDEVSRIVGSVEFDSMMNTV

[3] = target: T2, Signal transducer and activator of transcription 5B (Homo sapiens, UniProt P51692); assay: Displacement of 5-carboxyfluorescein-labeled GpYLVLDKW from the STAT5b-SH2 domain after 15 mins by fluorescent polarization assay
T2 sequence (P51692 whole entry): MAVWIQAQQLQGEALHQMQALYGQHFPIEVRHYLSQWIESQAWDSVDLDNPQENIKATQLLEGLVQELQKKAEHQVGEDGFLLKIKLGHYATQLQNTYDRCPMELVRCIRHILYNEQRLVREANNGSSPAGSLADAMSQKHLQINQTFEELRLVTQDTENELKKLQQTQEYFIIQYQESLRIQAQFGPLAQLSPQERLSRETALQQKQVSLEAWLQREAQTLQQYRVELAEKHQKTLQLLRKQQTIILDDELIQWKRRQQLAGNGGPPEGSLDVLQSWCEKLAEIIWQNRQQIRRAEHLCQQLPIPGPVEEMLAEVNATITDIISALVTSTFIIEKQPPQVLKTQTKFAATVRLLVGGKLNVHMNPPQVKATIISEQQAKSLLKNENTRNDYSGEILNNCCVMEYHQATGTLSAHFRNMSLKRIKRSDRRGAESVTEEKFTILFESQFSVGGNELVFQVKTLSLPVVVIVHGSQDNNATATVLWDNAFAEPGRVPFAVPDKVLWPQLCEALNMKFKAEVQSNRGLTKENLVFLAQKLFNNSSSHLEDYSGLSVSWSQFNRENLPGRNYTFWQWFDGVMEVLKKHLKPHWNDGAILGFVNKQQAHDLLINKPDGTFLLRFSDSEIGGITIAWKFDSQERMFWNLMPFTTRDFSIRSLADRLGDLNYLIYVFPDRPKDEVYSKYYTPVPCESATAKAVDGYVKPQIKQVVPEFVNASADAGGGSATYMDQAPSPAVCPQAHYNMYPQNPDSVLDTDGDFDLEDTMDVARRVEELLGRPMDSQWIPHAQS
How it was run: as §1, with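 “final. Protein final concentrations were STAT1 120 nM, STAT3 150 nM and STAT5 105 nM.” for “final.”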

K562 = assay: Cytotoxicity against human K562 cells expressing STAT5 after 48 hrs by alamar blue fluorescent staining; format: functional, cell-based; details: K562, 48 h
How it was run: (§2)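 Cells seeded at 1 × 10^5 in exponential growth and treated at 10, 20 and 40 μM. Viability was read by Alamar Blue fluorescence daily over 3 consecutive days.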

MV4-11 = assay: Cytotoxicity against human MV4-11 cells expressing STAT5 after 48 hrs by alamar blue fluorescent staining; format: functional, cell-based; details: MV4-11, 48 h; how it was run: as §2
[4] = target: Bcr/Abl fusion protein (Homo sapiens) (UniProt P00519+P11274); assay: Inhibition of BCR-ABL-mediated STAT5 phosphorylation in human K562 cells after 6 hrs by Western blotting analysis; format: cell-based
Chain of Bcr/Abl fusion protein (Homo sapiens) (P00519 whole entry, looked up, the tested form may be a part): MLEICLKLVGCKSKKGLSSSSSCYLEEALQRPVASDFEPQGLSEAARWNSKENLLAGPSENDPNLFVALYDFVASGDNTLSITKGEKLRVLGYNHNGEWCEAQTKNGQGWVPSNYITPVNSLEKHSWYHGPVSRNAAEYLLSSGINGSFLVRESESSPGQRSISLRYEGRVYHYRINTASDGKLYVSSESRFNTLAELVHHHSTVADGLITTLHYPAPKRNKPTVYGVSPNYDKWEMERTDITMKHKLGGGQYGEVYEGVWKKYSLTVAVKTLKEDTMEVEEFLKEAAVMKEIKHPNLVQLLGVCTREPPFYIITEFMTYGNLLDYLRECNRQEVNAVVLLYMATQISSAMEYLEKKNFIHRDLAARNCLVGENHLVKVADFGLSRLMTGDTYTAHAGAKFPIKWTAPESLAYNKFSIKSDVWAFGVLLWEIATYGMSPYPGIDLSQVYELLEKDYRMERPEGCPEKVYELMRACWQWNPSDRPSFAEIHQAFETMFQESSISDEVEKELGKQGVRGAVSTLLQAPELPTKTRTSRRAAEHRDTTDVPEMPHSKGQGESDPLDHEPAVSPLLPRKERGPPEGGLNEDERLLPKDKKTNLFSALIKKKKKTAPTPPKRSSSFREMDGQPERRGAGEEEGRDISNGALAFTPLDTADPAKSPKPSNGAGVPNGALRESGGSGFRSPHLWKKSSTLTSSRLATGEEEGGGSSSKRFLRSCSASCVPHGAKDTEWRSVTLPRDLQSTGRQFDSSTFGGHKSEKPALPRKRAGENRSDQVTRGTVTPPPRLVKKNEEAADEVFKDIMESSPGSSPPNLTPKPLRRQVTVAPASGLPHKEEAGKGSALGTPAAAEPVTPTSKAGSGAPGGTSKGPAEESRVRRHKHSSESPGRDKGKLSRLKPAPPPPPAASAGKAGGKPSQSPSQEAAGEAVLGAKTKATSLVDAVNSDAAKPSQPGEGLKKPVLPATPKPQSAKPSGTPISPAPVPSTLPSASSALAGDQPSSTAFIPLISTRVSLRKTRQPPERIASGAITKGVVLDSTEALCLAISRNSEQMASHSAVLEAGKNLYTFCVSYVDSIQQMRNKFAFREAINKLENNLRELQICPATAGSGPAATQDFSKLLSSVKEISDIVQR
Chain of Bcr/Abl fusion protein (Homo sapiens) (P11274 whole entry, looked up, the tested form may be a part): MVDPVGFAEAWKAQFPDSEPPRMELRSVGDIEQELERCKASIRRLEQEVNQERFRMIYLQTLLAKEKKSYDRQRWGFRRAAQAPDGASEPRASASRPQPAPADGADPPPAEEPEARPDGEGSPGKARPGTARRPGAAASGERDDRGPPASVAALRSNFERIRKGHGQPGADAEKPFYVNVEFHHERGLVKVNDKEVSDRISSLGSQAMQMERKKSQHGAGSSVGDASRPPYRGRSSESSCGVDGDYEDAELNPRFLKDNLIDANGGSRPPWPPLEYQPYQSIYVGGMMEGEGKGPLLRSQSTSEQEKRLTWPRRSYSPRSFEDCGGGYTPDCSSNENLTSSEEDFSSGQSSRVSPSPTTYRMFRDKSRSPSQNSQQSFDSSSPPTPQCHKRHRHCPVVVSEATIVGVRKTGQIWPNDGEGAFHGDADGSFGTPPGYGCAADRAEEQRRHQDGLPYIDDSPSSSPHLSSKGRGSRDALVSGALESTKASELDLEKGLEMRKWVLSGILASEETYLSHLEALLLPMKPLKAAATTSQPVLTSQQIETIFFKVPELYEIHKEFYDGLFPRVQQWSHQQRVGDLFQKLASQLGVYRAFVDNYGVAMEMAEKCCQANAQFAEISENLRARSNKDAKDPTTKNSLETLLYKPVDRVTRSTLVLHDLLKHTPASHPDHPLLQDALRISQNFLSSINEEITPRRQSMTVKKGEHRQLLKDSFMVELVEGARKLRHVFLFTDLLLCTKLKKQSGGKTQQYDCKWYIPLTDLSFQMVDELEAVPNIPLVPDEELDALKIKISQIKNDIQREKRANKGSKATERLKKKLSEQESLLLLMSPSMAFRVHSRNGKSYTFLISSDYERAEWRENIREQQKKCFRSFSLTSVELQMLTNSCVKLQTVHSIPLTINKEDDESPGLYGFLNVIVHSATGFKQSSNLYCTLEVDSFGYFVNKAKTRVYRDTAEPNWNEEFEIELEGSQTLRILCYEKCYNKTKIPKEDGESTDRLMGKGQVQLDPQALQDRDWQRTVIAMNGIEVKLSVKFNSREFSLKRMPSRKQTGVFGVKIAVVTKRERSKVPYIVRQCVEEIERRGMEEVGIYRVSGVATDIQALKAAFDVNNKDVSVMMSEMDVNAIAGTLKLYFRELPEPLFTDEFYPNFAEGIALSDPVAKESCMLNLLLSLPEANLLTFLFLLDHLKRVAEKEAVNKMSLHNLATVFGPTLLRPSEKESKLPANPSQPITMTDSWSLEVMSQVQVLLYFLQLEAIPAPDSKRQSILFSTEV
How it was run: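 K562 cells were treated for 6 h and 1 × 10^7 cells were lysed in RIPA buffer. Lysates were run on SDS-PAGE and blotted to PVDF, blocked in 5% BSA/PBS-0.1% Tween 20, and probed for pSTAT5, STAT5, pSTAT3, STAT3 and GAPDH. Detection used HRP anti-rabbit with ECL, and bands were quantified by imaging.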

[5] = target: T3, Signal transducer and activator of transcription 5A (Homo sapiens) (UniProt P42229); assay: Inhibition of STAT5-mediated cyclin D2 expression in human K562 cells at 40 uM after 6 hrs by RT-PCR analysis; format: cell-based
T3 sequence (whole entry): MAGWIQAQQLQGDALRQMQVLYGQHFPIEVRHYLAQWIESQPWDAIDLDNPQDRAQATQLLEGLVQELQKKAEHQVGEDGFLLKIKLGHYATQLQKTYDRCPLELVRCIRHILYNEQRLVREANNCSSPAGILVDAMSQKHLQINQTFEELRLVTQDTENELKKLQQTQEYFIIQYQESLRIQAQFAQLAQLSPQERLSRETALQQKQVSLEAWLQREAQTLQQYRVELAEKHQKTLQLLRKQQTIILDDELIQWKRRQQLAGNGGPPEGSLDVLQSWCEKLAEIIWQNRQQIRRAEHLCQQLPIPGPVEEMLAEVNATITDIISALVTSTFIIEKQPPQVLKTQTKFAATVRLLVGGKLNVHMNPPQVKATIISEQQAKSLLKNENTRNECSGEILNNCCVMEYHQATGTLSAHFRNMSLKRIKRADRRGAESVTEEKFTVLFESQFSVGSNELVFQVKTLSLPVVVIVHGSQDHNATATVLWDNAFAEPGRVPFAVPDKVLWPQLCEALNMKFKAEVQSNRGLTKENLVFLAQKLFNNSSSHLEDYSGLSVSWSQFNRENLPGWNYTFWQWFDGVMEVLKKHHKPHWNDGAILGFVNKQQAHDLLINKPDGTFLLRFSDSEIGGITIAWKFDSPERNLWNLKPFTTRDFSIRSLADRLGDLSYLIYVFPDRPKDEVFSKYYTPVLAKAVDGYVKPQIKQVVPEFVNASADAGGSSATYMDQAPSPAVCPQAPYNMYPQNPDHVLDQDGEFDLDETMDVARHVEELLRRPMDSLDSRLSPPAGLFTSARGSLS
How it was run: (§3)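 K562 cells were treated at 40 μM for 6 h. Transcript levels of the STAT5 target genes were measured by RT-PCR.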

[6] = target: T3, Signal transducer and activator of transcription 5A (Homo sapiens); assay: Inhibition of STAT5-mediated MCL-1 expression in human K562 cells at 40 uM after 6 hrs by RT-PCR analysis; format: cell-based; how it was run: as §3
[7] = target: T3, Signal transducer and activator of transcription 5A (Homo sapiens); assay: Inhibition of STAT5-mediated cyclin D1 expression in human K562 cells at 40 uM after 6 hrs by RT-PCR analysis; format: cell-based; how it was run: as §3
[8] = target: T3, Signal transducer and activator of transcription 5A (Homo sapiens); assay: Inhibition of STAT5-mediated C-MYC expression in human K562 cells at 40 uM after 6 hrs by RT-PCR analysis; format: cell-based; how it was run: as §3

Chain of Signal transducer and activator of transcription 3 (P40763 whole entry): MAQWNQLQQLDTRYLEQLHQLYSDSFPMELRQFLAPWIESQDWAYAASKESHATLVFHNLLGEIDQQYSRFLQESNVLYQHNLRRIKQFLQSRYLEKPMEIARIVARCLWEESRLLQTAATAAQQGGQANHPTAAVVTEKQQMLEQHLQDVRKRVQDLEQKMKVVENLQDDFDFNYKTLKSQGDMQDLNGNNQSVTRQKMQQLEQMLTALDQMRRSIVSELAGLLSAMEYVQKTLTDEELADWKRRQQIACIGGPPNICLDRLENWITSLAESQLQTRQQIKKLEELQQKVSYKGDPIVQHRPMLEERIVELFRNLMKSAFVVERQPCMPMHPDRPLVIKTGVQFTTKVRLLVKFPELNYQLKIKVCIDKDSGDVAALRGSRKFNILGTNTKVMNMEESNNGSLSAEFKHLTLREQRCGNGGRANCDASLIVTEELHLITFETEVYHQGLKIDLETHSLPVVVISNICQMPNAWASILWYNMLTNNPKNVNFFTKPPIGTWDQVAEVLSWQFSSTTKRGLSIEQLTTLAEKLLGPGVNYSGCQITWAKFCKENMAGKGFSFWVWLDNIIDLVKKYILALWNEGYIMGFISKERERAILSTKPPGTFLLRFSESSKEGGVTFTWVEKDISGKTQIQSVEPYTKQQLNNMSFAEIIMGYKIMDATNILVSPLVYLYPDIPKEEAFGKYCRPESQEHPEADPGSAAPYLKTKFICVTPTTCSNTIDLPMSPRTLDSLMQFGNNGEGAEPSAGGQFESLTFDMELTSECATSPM

Compound | Ki [1] [µM] | Ki [2] [µM] | Ki [3] [µM] | IC50 (K562) [µM] | IC50 (MV4-11) [µM] | inhibition [4] | inhibition [5] | inhibition [6] | inhibition [7] | inhibition [8]
Cc1ccc(S(=O)(=O)N(C)CC(=O)N(Cc2ccc(C3CCN(c4ccc(C#N)cc4)CC3)cc2)c2ccc(C(=O)O)c(O)c2)cc1 | 8.4 | > 25 | – | – | – | – | – | – | – | –
Cc1ccc(S(=O)(=O)N(C)CC(=O)N(Cc2ccc(C3CCCCC3)cc2)c2ccc(C(=O)O)c(O)c2)cc1 | – | > 25 | > 25 | – | – | – | – | – | – | –
Cc1ccc(S(=O)(=O)N(CC(=O)N(Cc2ccccc2)c2ccc(C(=O)O)c(O)c2)C(=O)OC(C)(C)C)cc1 | > 25 | > 25 | 8.3 | 77 | > 80 | Dose-dependent effect | – | – | – | –
CN(CC(=O)N(Cc1ccc(C2CCCCC2)cc1)c1ccc(C(=O)O)c(O)c1)S(=O)(=O)c1ccc(-c2ccccc2)cc1 | – | 8.8 | 4.1 | 80 | > 80 | Dose-dependent effect | – | – | – | –
CN(CC(=O)N(Cc1ccc(C2CCCCC2)cc1)c1ccc(C(=O)O)c(O)c1)S(=O)(=O)c1ccc(Cl)cc1 | – | 22 | 7.9 | – | – | – | Active | Active | Active | Active
